Measurements taken from ChEMBL document CHEMBL5058577, “EUbOPEN Chemogenomics Library 2 (Multiplex)” (2022).

System: HEK-293T
Test: Multiplex assay against HEK293T
Assay type: toxicity, cell-based
Conditions: human
How it was run: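 Live cells were stained at seeding with Hoechst33342, BioTracker Green Microtubule Cytoskeleton Dye, MitoTracker Red and Annexin V Alexa Fluor 680. Following compound addition, they were imaged on a CQ1 microscope at 37°C and 5% CO2 and gated by CellPathfinder machine learning into Hoechst high-intensity objects or normal cells, with normal cells split into healthy, pyknosed or fragmented nuclei and pyknosed cells into mitotic or apoptotic. Tubulin, mitochondrial-mass and membrane-permeability phenotypes are per cents of healthy-nucleus cells.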

[1] = 12 h, 1 µM, compound concentration 1 uM, replicate 1
[2] = 12 h, 1 µM, compound concentration 1 uM, replicate 2
[3] = 12 h, 10 µM, compound concentration 10 uM, replicate 1
[4] = 12 h, 10 µM, compound concentration 10 uM, replicate 2
[5] = 24 h, 1 µM, compound concentration 1 uM, replicate 1
[6] = 24 h, 1 µM, compound concentration 1 uM, replicate 2
[7] = 24 h, 10 µM, compound concentration 10 uM, replicate 1
[8] = 24 h, 10 µM, compound concentration 10 uM, replicate 2
[9] = 48 h, 1 µM, compound concentration 1 uM, replicate 1
[10] = 48 h, 1 µM, compound concentration 1 uM, replicate 2
[11] = 48 h, 10 µM, compound concentration 10 uM, replicate 1
[12] = 48 h, 10 µM, compound concentration 10 uM, replicate 2

With CC1(COc2ccc3c(c2)ncn3-c2ccc3cccc(N4CCC(N)CC4)c3n2)COC1 [CRENOLANIB] the “Population Apoptotic (%)” value [1] was 58%, the “Population Fragmented Nuclei (%)” value [1] was 14% and the “Population Healthy Nuclei (%)” value [1] was 79%. The “Population Hoechst High Intensity Objects (%)” value [1] was 3%, the “Population Membrane Permeable-Phenotype (%)” value [1] was 2% and the “Population Mitochondria Different-Phenotype (%)” value [1] was 23%. The “Population Mitotic Cells (%)” value [1] was 41%, the “Population Normal (%)” value [1] was 96% and the “Population Pyknosed Nuclei (%)” value [1] was 6%. The “Population Tubulin-Different-Phenotype (%)” value [1] was 46%, the “Total Cell Count” value [1] was 412 and the “Population Apoptotic (%)” value [2] was 34%. The “Population Fragmented Nuclei (%)” value [2] was 10%, the “Population Healthy Nuclei (%)” value [2] was 80% and the “Population Hoechst High Intensity Objects (%)” value [2] was 6%. The “Population Membrane Permeable-Phenotype (%)” value [2] was 1%, the “Population Mitochondria Different-Phenotype (%)” value [2] was 51% and the “Population Mitotic Cells (%)” value [2] was 65%. The “Population Normal (%)” value [2] was 93%, the “Population Pyknosed Nuclei (%)” value [2] was 8% and the “Population Tubulin-Different-Phenotype (%)” value [2] was 51%. For the same compound, the “Total Cell Count” value [2] was 332, the “Population Apoptotic (%)” value [3] was 69% and the “Population Fragmented Nuclei (%)” value [3] was 67%. The “Population Healthy Nuclei (%)” value [3] was 13%, the “Population Hoechst High Intensity Objects (%)” value [3] was 67% and the “Population Membrane Permeable-Phenotype (%)” value [3] was 0%. For the same compound, the “Population Mitochondria Different-Phenotype (%)” value [3] was 84%, the “Population Mitotic Cells (%)” value [3] was 30% and the “Population Normal (%)” value [3] was 32%. For the same compound, the “Population Pyknosed Nuclei (%)” value [3] was 18%, the “Population Tubulin-Different-Phenotype (%)” value [3] was 68% and the “Total Cell Count” value [3] was 423. For the same compound, the “Population Apoptotic (%)” value [4] was 55%, the “Population Fragmented Nuclei (%)” value [4] was 64% and the “Population Healthy Nuclei (%)” value [4] was 17%. The “Population Hoechst High Intensity Objects (%)” value [4] was 69%, the “Population Mitochondria Different-Phenotype (%)” value [4] was 90% and the “Population Mitotic Cells (%)” value [4] was 45%. The “Population Normal (%)” value [4] was 30%, the “Population Pyknosed Nuclei (%)” value [4] was 17% and the “Population Tubulin-Different-Phenotype (%)” value [4] was 50%. The “Total Cell Count” value [4] was 376, the “Population Apoptotic (%)” value [5] was 29% and the “Population Fragmented Nuclei (%)” value [5] was 20%. For the same compound, the “Population Healthy Nuclei (%)” value [5] was 66%, the “Population Hoechst High Intensity Objects (%)” value [5] was 2% and the “Population Membrane Permeable-Phenotype (%)” value [5] was 2%. For the same compound, the “Population Mitochondria Different-Phenotype (%)” value [5] was 22%, the “Population Mitotic Cells (%)” value [5] was 70% and the “Population Normal (%)” value [5] was 97%. For the same compound, the “Population Pyknosed Nuclei (%)” value [5] was 12%, the “Population Tubulin-Different-Phenotype (%)” value [5] was 23% and the “Total Cell Count” value [5] was 547. For the same compound, the “Population Apoptotic (%)” value [6] was 45%, the “Population Fragmented Nuclei (%)” value [6] was 15% and the “Population Healthy Nuclei (%)” value [6] was 73%. The “Population Hoechst High Intensity Objects (%)” value [6] was 6%, the “Population Membrane Permeable-Phenotype (%)” value [6] was 1% and the “Population Mitochondria Different-Phenotype (%)” value [6] was 33%. The “Population Mitotic Cells (%)” value [6] was 54%, the “Population Normal (%)” value [6] was 93% and the “Population Pyknosed Nuclei (%)” value [6] was 11%. The “Population Tubulin-Different-Phenotype (%)” value [6] was 35%, the “Total Cell Count” value [6] was 415 and the “Population Apoptotic (%)” value [7] was 72%. The “Population Fragmented Nuclei (%)” value [7] was 60%, the “Population Healthy Nuclei (%)” value [7] was 16% and the “Population Hoechst High Intensity Objects (%)” value [7] was 56%. For the same compound, the “Population Membrane Permeable-Phenotype (%)” value [7] was 0%, the “Population Mitochondria Different-Phenotype (%)” value [7] was 89% and the “Population Mitotic Cells (%)” value [7] was 27%. For the same compound, the “Population Normal (%)” value [7] was 43%, the “Population Pyknosed Nuclei (%)” value [7] was 23% and the “Population Tubulin-Different-Phenotype (%)” value [7] was 92%. For the same compound, the “Total Cell Count” value [7] was 394, the “Population Fragmented Nuclei (%)” value [8] was 69% and the “Population Healthy Nuclei (%)” value [8] was 15%. For the same compound, the “Population Hoechst High Intensity Objects (%)” value [8] was 63%, the “Population Mitochondria Different-Phenotype (%)” value [8] was 94% and the “Population Normal (%)” value [8] was 36%. For the same compound, the “Population Pyknosed Nuclei (%)” value [8] was 14%, the “Population Tubulin-Different-Phenotype (%)” value [8] was 73% and the “Total Cell Count” value [8] was 334. For the same compound, the “Population Apoptotic (%)” value [9] was 29%, the “Population Fragmented Nuclei (%)” value [9] was 19% and the “Population Healthy Nuclei (%)” value [9] was 72%. The “Population Hoechst High Intensity Objects (%)” value [9] was 1%, the “Population Membrane Permeable-Phenotype (%)” value [9] was 1% and the “Population Mitochondria Different-Phenotype (%)” value [9] was 17%. For the same compound, the “Population Mitotic Cells (%)” value [9] was 70%, the “Population Normal (%)” value [9] was 98% and the “Population Pyknosed Nuclei (%)” value [9] was 7%. The “Population Tubulin-Different-Phenotype (%)” value [9] was 10%, the “Total Cell Count” value [9] was 844 and the “Population Apoptotic (%)” value [10] was 47%. The “Population Fragmented Nuclei (%)” value [10] was 23%, the “Population Healthy Nuclei (%)” value [10] was 70% and the “Population Mitochondria Different-Phenotype (%)” value [10] was 21%. The “Population Mitotic Cells (%)” value [10] was 52%, the “Population Pyknosed Nuclei (%)” value [10] was 6% and the “Population Tubulin-Different-Phenotype (%)” value [10] was 14%. For the same compound, the “Total Cell Count” value [10] was 639, the “Population Apoptotic (%)” value [11] was 86% and the “Population Fragmented Nuclei (%)” value [11] was 51%. The “Population Healthy Nuclei (%)” value [11] was 17%, the “Population Hoechst High Intensity Objects (%)” value [11] was 41% and the “Population Membrane Permeable-Phenotype (%)” value [11] was 0%. For the same compound, the “Population Mitochondria Different-Phenotype (%)” value [11] was 97%, the “Population Mitotic Cells (%)” value [11] was 13% and the “Population Normal (%)” value [11] was 59%. For the same compound, the “Population Pyknosed Nuclei (%)” value [11] was 30%, the “Population Tubulin-Different-Phenotype (%)” value [11] was 95% and the “Total Cell Count” value [11] was 400. The “Population Apoptotic (%)” value [12] was 84%, the “Population Fragmented Nuclei (%)” value [12] was 47% and the “Population Healthy Nuclei (%)” value [12] was 22%. For the same compound, the “Population Hoechst High Intensity Objects (%)” value [12] was 49%, the “Population Mitochondria Different-Phenotype (%)” value [12] was 96% and the “Population Mitotic Cells (%)” value [12] was 15%. The “Population Normal (%)” value [12] was 50%, the “Population Tubulin-Different-Phenotype (%)” value [12] was 96% and the “Total Cell Count” value [12] was 298.
